Legend:
[1] = molecular target: Histamine H3 receptor (Homo sapiens, UniProt Q9Y5N1); experiment: Displacement of [3H]-alpha-methylhistamine from human recombinant histamine H3 receptor expressed in Flp-In HEK cells after 90 mins by microbeta scintillation counting method; assay type: cell-based
How it was run: (§1)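 Radioligand binding was run by the NIMH Psychoactive Drug Screening Program. Compounds were first screened at 10 μM. Those giving ≥50% binding were taken to full competition curves. Ki is reported as pKi from a sigmoidal curve fit of triplicate measurements in a single experiment; the error is the curve-fit error.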

[2] = molecular target: T1, Muscarinic acetylcholine receptor M2 (Homo sapiens, UniProt P08172); experiment: Displacement of [3H]-QNB/[3H]-NMS from human recombinant Muscarinic acetylcholine M2 receptor expressed in stable CHO cells after 90 mins by microbeta scintillation counting method; assay type: cell-based; how it was run: as §1
T1 sequence (P08172 whole entry): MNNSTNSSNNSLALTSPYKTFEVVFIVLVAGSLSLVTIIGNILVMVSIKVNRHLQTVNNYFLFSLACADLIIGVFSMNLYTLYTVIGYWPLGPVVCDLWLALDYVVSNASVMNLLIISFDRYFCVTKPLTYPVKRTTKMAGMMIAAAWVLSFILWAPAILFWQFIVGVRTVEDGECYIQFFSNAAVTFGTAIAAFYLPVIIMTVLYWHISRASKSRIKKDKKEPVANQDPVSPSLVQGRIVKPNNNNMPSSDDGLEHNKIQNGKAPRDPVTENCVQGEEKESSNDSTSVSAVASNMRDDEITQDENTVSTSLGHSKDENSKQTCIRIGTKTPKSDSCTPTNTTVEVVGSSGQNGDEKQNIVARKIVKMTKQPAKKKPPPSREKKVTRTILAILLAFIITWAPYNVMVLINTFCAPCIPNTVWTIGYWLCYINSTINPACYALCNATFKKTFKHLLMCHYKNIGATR

[3] = Displacement of [3H]-PK11195 from PBR receptor in rat brain after 90 mins by microbeta scintillation counting method; assay type: tissue-based
How it was run: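 Radioligand binding run by the NIMH Psychoactive Drug Screening Program. Otherwise Ki comes from sigmoidal curve fits of triplicate measurements in a single experiment, or is averaged over repeated experiments each run in triplicate.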

[4] = molecular target: T2, Muscarinic acetylcholine receptor M1 (Homo sapiens) (UniProt P11229); experiment: Displacement of [3H]-QNB/[3H]-NMS from human recombinant Muscarinic acetylcholine M1 receptor expressed in stable CHO cells at 10 uM after 90 mins by microbeta scintillation counting method relative to control; assay type: cell-based
T2 sequence (whole entry): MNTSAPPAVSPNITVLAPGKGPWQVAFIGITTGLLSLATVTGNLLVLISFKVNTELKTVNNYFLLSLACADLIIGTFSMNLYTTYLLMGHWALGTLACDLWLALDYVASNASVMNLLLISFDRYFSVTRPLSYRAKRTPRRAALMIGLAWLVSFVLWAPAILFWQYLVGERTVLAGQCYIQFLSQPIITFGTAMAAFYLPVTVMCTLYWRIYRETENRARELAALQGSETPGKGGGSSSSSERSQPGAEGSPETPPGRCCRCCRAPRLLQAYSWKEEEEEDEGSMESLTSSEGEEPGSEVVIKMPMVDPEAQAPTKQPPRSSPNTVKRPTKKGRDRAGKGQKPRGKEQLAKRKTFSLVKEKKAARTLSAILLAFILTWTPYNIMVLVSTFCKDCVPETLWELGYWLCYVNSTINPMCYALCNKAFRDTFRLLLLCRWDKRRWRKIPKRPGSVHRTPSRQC

[5] = molecular target: Kappa-type opioid receptor (Homo sapiens, UniProt P41145); experiment: Displacement of [3H]-U69593 from human recombinant KOR receptor expressed in stable HEK cells after 90 mins by microbeta scintillation counting method; assay type: cell-based; how it was run: as §1
[6] = molecular target: D(1B) dopamine receptor (Homo sapiens, UniProt P21918); experiment: Displacement of [3H]-SCH23390 from human recombinant dopamine D5 receptor expressed in HEKT cells at 10 uM after 90 mins by microbeta scintillation counting method relative to control; assay type: cell-based
[7] = molecular target: T3, Alpha-2C adrenergic receptor (Homo sapiens, UniProt P18825); experiment: Displacement of [3H]-Rauwolscine from human recombinant adrenergic Alpha2C receptor expressed in stable MDCK cells after 90 mins by microbeta scintillation counting method; assay type: cell-based; how it was run: as §1
T3 sequence (P18825 whole entry): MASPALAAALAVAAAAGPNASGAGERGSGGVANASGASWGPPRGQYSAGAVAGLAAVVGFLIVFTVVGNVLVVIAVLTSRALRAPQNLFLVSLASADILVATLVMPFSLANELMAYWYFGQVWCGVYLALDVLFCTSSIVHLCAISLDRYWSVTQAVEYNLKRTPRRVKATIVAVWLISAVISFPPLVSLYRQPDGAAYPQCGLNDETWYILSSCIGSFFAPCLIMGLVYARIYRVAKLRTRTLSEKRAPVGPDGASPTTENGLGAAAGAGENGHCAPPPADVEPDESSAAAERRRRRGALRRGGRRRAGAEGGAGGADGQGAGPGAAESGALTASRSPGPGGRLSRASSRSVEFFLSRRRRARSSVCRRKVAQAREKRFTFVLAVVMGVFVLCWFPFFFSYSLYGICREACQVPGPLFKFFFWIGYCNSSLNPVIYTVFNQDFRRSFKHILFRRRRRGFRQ

[8] = molecular target: Muscarinic acetylcholine receptor M3 (Homo sapiens, UniProt P20309); experiment: Displacement of [3H]-QNB/[3H]-NMS from human recombinant Muscarinic acetylcholine M3 receptor expressed in stable CHO cells after 90 mins by microbeta scintillation counting method; assay type: cell-based; how it was run: as §1
[9] = molecular target: GABA-A receptor; anion channel (Rattus norvegicus) (UniProt O09028+P15431+P18506+P18508+P19969+P20236+P23574+P23576+P28471+P28473+P30191+P62813+P63079+P63138+Q91ZM7+Q9ES14); experiment: Displacement of [3H]-Muscimol from GABAA receptor in rat brain at 10 uM incubated for 90 mins by microbeta scintillation counting method relative to control; assay type: tissue-based
How it was run: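 Radioligand binding run by the NIMH Psychoactive Drug Screening Program. […] Otherwise Ki comes from sigmoidal curve fits of triplicate measurements in a single experiment, or is averaged over repeated experiments each run in triplicate.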

[10] = molecular target: T4, D(4) dopamine receptor (Homo sapiens, UniProt P21917); experiment: Displacement of [3H]-methylspiperone from human recombinant dopamine D4 receptor expressed in Stable HEK cells after 90 mins by microbeta scintillation counting method; assay type: cell-based; how it was run: as §1
T4 sequence (P21917 whole entry): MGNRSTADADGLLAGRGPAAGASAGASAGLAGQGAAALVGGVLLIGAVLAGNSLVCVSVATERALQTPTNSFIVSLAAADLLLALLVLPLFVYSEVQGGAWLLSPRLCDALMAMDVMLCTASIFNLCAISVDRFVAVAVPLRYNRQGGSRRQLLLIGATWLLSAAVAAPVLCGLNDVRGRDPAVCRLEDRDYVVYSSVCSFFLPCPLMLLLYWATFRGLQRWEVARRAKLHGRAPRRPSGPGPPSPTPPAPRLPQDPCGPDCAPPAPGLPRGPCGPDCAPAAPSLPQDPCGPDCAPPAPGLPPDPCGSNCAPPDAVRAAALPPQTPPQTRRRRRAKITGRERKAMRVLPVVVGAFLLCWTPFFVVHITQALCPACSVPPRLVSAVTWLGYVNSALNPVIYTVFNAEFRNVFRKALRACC

Sequence of Muscarinic acetylcholine receptor M3 (P20309 whole entry): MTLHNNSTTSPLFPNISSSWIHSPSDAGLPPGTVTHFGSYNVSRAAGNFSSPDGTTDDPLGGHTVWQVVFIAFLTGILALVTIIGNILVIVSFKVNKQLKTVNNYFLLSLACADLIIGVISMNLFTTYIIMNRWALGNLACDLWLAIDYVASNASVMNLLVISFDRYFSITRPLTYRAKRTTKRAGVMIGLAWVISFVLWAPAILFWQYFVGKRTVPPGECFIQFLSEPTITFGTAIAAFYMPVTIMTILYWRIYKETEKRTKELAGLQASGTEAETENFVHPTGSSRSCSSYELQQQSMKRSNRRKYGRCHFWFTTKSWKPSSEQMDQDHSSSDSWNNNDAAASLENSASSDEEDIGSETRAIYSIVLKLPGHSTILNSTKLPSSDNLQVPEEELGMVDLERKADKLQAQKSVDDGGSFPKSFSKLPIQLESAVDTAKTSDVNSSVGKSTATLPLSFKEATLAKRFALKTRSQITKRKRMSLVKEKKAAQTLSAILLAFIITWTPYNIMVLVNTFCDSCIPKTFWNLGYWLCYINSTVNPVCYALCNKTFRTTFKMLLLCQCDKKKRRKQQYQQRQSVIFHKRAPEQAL
Sequence of Kappa-type opioid receptor (P41145 whole entry): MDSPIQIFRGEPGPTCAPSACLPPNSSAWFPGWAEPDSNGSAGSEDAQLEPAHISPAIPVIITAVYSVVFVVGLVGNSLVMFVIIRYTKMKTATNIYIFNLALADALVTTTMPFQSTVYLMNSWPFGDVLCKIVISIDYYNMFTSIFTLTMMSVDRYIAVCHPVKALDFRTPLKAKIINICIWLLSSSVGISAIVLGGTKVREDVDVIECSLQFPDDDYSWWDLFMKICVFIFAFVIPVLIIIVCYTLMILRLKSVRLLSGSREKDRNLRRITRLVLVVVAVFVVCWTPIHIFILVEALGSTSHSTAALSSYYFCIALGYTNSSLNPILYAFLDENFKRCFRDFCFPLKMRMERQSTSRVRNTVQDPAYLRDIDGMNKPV
Sequence of Histamine H3 receptor (Q9Y5N1 whole entry): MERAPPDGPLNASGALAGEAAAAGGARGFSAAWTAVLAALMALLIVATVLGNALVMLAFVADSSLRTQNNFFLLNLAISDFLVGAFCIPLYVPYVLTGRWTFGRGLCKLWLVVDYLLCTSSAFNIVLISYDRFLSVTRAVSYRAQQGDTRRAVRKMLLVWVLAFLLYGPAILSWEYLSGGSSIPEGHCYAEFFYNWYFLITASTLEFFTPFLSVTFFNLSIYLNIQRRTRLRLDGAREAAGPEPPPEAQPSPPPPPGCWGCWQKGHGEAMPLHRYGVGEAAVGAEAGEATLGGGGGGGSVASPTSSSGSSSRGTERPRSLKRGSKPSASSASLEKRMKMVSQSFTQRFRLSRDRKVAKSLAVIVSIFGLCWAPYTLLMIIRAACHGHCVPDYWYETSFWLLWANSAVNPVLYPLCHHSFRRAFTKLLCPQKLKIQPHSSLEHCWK
Sequence of D(1B) dopamine receptor (P21918 whole entry): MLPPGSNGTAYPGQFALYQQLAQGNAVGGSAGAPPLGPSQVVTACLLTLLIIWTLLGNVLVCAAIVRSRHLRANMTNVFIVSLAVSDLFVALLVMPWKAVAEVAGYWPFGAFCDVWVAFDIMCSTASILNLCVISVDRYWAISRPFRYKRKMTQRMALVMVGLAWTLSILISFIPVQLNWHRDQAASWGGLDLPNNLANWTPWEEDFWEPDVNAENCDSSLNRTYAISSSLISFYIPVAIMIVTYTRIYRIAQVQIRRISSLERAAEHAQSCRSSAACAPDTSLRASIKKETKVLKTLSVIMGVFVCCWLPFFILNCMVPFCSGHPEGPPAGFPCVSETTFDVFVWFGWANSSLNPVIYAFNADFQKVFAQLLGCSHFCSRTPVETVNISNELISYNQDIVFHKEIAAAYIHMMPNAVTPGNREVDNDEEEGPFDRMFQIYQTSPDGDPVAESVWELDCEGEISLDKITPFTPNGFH

Structure (SMILES)	Ki [1] [µM]	Ki [2] [µM]	pKi [3]	inhibition [4] [%]	Ki [5] [µM]	inhibition [6] [%]	Ki [7] [µM]	Ki [8] [µM]	inhibition [9] [%]	Ki [10] [µM]
CC[C@H]1c2cc(C)ccc2OC[C@@]1(C)N (racemic)	> 10	> 10	< 5	< 50	> 10	< 50	> 10	> 10	< 50	> 10
COc1cc(OC)c2c(c1)OC[C@@]1(C)NCC[C@@H]21 (racemic)	–	> 10	< 5	< 50	> 10	< 50	> 10	> 10	< 50	> 10
C[C@@]12CN(c3ccccc3)c3ccccc3[C@@H]1CCN2 (racemic)	–	> 10	–	–	> 10	–	1	> 10	–	> 10
CC[C@H]1c2cc(OC)ccc2CC[C@@]1(C)N (racemic)	> 10	> 10	< 5	< 50	0.316	< 50	> 10	> 10	< 50	> 10
CC[C@H]1c2ccccc2N(c2ccccc2)C[C@@]1(C)N (racemic)	3.98	> 10	–	–	> 10	–	> 10	> 10	–	2
